Test results published in publication PMC9339567 (Journal of Food and Drug Analysis, 2016).
“Also recorded” adds a separate entry of the source. Where no end group is shown, it is not given here.

How the values were obtained:
[1] = cited from earlier work
[2] = ref 28 (Tanzadehpanah et al); cited from earlier work
[3] = ref 32 (Sampath Kumar et al); cited from earlier work
[4] = ABTS radical scavenging activity assay; conditions: 6 minutes incubation, absorbance 734 nm; triplicate
[5] = DPPH radical scavenging assay; conditions: 15 μg/mL; absorbance 517 nm, 30 minutes in dark, room temperature; triplicate
How it was run: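 Test compound at 0.007–1 mg/mL, or GSH positive control over the same range, was mixed with an equal volume of 99.5% ethanol containing 0.02% DPPH. The mixture was held 30 minutes in the dark at room temperature and A517 read, with distilled water replacing sample as control. Scavenging % = (Acontrol − Asample)/Acontrol × 100; triplicate.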

[6] = system: HFLF-PI 5 cells; assay: Cytotoxicity assay; format: cell-based, human; conditions: 0–1 mg/mL, MTT 570 nm
How it was run: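 HFLF-PI 5 human lung cells were grown in RPMI with penicillin/streptomycin and 10% FBS at 37°C, 5% CO2. Cells were seeded at 1 × 10^5 cells/mL and, at 75% confluence, exposed to test compound at 0–1 mg/mL for 24, 48 or 72 hours, with PBS as control. After PBS washes, MTT (5 mg/mL stock) was added overnight at 37°C and formazan dissolved in DMSO. A570 was read and cytotoxicity % calculated relative to control.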

**Q.** With HGPLGPL as the substance, how does the “Activity against ROS and linoleic acid peroxidation” value [1] read?
**A.** strong activity

**Q.** For LTEQESGVPVMK, which “IC50 DPPH radical scavenging” value [2] is on record?
**A.** 28.6 ± 1.08 µg/mL

**Q.** For ACFL, which “Inhibition of the oxidation process relative to α-tocopherol” value [3] is on record?
**A.** greater levels of inhibition of the oxidation process

**Q.** What does the source list for glutathione [GSH]?
**A.** IC50 ABTS radical scavenging [4]: < 15 µg/mL; DPPH-radical scavenging [5]: 67%

**Q.** Which “Effect on cell viability” value ([6]; 24 hours, triplicate) does the source give for WESLSRLLG [WG-9] here?
**A.** no significantly effect on cell viability; also recorded: no significant cytotoxic effect

**Q.** And the “Effect on cell viability” value ([6]; 48 hours, p < 0.05)?
**A.** significantly reduced

**Q.** And the “Effect on cell viability” value ([6]; 72 hours, p < 0.05)?
**A.** significantly reduced
